Values after ≈ are worked out from the molar mass of the structure shown. Each block holds one compound with its values, some of them ahead of it. Active and inactive are the calls of the source. The rule behind the calls is not given here.
Legend:
[1] = Lipophilicity, log D of the compound; format: physicochemical; conditions: octanol/water
[2] = test system: PBMC; test: Antiinflammatory activity in human PBMC assessed as inhibition of LPS-induced TNFalpha production after 20 hrs by fluorescence linked immunosorbant assay; format: functional, cell-based
[3] = Fraction unbound in human plasma; format: ADME, cell-free
[4] = Aqueous solubility of the compound at pH 7.4; format: physicochemical; conditions: aqueous medium
[5] = target: 3',5'-cyclic-AMP phosphodiesterase 4B (Homo sapiens, UniProt Q07343); test: Inhibition of human recombinant PDE4B using [3H]cAMP by packard topcount scintillation counting analysis
[6] = Intrinsic clearance in rat hepatocytes measured per 10^6 cells; format: ADME, cell-based, Hepatocyte; conditions: read-out: CLH
[7] = test system: Blood; test: tissue or blood; conditions: Rattus norvegicus, 20 h, read-out: pIC50 (converted)
[8] = test system: Rattus norvegicus; test: Antiinflammatory activity in Sprague-Dawley rat assessed as inhibition of LPS-induced bronchoalveolar lavage neutrophils measured as LPS duration at 0.03 to 3 mg/ml, inhalation administered as nebulized suspension; format: functional, organism-based
How it was run: (§1)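 Duration protocol: rats received a nose-only inhalation of nebulized aqueous compound solution 12 h before LPS challenge. Dose is expressed as mg/mL nebulizer concentration. Readout was LPS-induced pulmonary neutrophilia, with terminal lung concentration (nM) measured. Groups held 8−10 animals per treatment.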

[9] = test system: Rattus norvegicus; test: Antiinflammatory activity in Sprague-Dawley rat assessed as inhibition of LPS-induced bronchoalveolar lavage neutrophils at 145 to 5238 particles/cm'3, inhalation administered as dry powder; format: functional, organism-based
[10] = test system: Rattus norvegicus; test: Antiinflammatory activity in Sprague-Dawley rat assessed as inhibition of LPS-induced bronchoalveolar lavage neutrophils at 0.03 to 3 mg/ml, inhalation administered as nebulized suspension; format: functional, organism-based
How it was run: (§2)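 Rats were given the compound as an aqueous nebulized aerosol by nose-only inhalation 30 min before LPS challenge. Dose is expressed as mg/mL nebulizer concentration. Lung neutrophilia was the readout, and terminal lung concentration (nM) was measured. Groups held 8−10 animals per treatment.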

[11] = Fraction unbound in rat plasma; format: ADME, cell-free
[12] = test system: Rattus norvegicus; test: Antiinflammatory activity in Sprague-Dawley rat assessed as inhibition of LPS-induced bronchoalveolar lavage neutrophils at lung exposure 1000 to 6000 particles/cm'3, inhalation administered as dry powder; format: functional, organism-based
[13] = Intrinsic clearance in human liver microsomes; format: ADME; conditions: read-out: CLH
[14] = Volume of distribution at steady state in rat at 1 mg/kg, iv; format: ADME, organism-based; set-up: dose 1 mg/kg, route intravenous; conditions: in vivo, read-out: Vdss
[15] = Half life in rat at 1 mg/kg, iv; format: ADME, organism-based; set-up: dose 1 mg/kg, route intravenous; conditions: in vivo
How it was run: (§3)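 Rat pharmacokinetics were run at 1 mg/kg, given iv or by intratracheal instillation, with 2−3 animals per study.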

[16] = Clearance in rat at 1 mg/kg, iv; format: ADME, organism-based; set-up: dose 1 mg/kg, route intravenous; conditions: in vivo; how it was run: as §3
[17] = test system: Rattus norvegicus; test: Apparent volume of distribution in rat at 1 mg/kg, iv; format: ADME, organism-based; set-up: dose 1 mg/kg, route intravenous; conditions: in vivo; how it was run: as §3
[18] = target: T1, Cytochrome P450 1A2 (Homo sapiens, UniProt P05177); test: Inhibition of CYP1A2 (unknown origin); format: ADME
T1 sequence (P05177 whole entry): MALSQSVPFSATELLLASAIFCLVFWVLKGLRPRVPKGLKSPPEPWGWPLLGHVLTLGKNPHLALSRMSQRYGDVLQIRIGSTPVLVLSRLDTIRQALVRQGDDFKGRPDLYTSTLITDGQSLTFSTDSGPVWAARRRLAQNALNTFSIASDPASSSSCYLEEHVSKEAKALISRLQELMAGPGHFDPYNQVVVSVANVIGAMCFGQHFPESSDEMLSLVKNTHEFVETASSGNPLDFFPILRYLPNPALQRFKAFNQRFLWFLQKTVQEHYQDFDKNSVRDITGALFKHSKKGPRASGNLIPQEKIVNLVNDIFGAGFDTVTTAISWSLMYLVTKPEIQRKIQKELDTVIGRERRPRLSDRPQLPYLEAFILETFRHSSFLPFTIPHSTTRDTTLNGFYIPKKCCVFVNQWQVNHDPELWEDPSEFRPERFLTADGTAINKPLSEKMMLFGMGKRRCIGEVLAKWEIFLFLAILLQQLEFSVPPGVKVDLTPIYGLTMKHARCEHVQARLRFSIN

[19] = test system: Rattus norvegicus; test: Antiinflammatory activity in nasally dosed Sprague-Dawley rat assessed as inhibition of LPS-induced bronchoalveolar lavage neutrophils measured as nebulizer concentration administered as […]; format: functional
How it was run: (§4)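 ED80 was derived from the nose-only nebulized-solution dose response in rats dosed 30 min before LPS challenge, with neutrophilia as the readout. ED80 is given as nebulizer concentration, as the matching terminal total lung concentration, and as lung deposited dose estimated from measured filter sample and terminal lung levels.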

[20] = test system: Rattus norvegicus; test: Antiinflammatory activity in nasally dosed Sprague-Dawley rat assessed as inhibition of LPS-induced bronchoalveolar lavage neutrophils measured as lung concentration administered as […]; format: functional; how it was run: as §4
[21] = target: Cytochrome P450 2D6 (Homo sapiens, UniProt P10635); test: Inhibition of CYP2D6 (unknown origin); format: ADME
[22] = test system: Rattus norvegicus; test: Antiinflammatory activity in nasally dosed Sprague-Dawley rat assessed as inhibition of LPS-induced bronchoalveolar lavage neutrophils measured as lung deposited dose administered as […]; format: functional; how it was run: as §4
[23] = test system: Rattus norvegicus; test: Antiinflammatory activity in Sprague-Dawley rat assessed as inhibition of LPS-induced bronchoalveolar lavage neutrophils measured as LPS duration at 0.1 mg/ml, inhalation administered as nebulized suspension; format: functional, organism-based; how it was run: as §1
[24] = target: Cytochrome P450 3A4 (Homo sapiens, UniProt P08684); test: Inhibition of CYP3A4 (unknown origin); format: ADME
[25] = target: Cytochrome P450 2C9 (Homo sapiens, UniProt P11712); test: Inhibition of CYP2C9 (unknown origin); format: ADME
[26] = target: Cytochrome P450 2C19 (Homo sapiens, UniProt P33261); test: Inhibition of CYP2C19 (unknown origin); format: ADME
[27] = test system: Rattus norvegicus; test: Antiinflammatory activity in Sprague-Dawley rat assessed as inhibition of LPS-induced bronchoalveolar lavage neutrophils at 0.03 mg/ml, inhalation administered as nebulized suspension; format: functional, organism-based; how it was run: as §2

Chain of 3',5'-cyclic-AMP phosphodiesterase 4B (Q07343 whole entry): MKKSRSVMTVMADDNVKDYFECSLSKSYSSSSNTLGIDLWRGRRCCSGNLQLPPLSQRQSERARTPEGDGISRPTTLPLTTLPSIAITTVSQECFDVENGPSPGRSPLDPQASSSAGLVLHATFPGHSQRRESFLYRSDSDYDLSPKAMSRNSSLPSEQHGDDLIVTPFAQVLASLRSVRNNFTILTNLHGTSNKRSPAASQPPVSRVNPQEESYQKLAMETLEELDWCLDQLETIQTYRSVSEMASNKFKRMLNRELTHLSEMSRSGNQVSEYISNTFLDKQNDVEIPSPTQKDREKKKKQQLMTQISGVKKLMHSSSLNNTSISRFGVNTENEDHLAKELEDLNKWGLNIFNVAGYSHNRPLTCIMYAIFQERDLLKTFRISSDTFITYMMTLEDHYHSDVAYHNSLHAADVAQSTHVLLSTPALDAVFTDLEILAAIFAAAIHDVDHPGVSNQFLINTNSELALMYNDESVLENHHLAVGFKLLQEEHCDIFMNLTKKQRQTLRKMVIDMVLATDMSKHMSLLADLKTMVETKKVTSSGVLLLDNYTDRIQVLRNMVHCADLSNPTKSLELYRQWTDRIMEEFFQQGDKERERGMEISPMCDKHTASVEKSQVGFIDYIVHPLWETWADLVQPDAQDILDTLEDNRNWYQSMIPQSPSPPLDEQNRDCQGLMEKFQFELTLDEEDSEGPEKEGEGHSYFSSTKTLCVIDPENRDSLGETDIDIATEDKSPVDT
Chain of Cytochrome P450 2C19 (P33261 whole entry): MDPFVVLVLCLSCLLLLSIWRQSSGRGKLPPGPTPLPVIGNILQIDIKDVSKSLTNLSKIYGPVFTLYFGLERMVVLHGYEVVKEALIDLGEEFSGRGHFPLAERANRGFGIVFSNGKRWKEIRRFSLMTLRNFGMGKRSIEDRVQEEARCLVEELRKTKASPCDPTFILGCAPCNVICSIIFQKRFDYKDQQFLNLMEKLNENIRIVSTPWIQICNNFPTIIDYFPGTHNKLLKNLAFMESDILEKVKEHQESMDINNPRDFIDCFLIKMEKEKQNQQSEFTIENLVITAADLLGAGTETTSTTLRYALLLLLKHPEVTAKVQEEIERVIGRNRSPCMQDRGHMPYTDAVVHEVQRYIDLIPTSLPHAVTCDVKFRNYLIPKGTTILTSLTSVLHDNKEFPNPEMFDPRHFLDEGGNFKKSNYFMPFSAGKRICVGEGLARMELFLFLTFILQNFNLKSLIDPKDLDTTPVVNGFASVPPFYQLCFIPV
Chain of Cytochrome P450 2D6 (P10635 whole entry): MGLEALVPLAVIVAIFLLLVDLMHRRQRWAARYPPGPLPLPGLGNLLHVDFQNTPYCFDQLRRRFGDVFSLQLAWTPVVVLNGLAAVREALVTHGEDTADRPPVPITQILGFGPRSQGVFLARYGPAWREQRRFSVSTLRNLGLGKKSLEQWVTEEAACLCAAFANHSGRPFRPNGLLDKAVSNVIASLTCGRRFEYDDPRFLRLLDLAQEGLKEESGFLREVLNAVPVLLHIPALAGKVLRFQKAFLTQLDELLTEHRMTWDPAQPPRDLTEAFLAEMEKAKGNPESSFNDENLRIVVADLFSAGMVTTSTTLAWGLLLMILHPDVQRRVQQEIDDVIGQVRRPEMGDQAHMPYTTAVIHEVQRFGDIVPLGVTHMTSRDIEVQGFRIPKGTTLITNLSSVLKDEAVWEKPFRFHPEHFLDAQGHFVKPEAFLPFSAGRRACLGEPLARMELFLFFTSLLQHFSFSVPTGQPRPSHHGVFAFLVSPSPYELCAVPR
Chain of Cytochrome P450 2C9 (P11712 whole entry): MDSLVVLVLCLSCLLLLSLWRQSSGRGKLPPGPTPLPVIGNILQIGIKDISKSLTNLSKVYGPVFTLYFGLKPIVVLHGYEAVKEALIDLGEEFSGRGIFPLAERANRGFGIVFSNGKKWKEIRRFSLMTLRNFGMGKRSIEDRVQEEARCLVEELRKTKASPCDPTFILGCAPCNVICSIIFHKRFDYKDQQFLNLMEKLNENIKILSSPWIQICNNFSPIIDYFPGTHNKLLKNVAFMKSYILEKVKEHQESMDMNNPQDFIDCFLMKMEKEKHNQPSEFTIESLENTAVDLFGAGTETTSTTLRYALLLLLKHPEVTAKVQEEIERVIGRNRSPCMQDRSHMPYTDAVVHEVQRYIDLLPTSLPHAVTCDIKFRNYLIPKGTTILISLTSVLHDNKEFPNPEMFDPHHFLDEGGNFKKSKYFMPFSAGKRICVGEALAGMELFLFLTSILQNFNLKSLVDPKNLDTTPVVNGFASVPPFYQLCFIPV
Chain of Cytochrome P450 3A4 (P08684 whole entry): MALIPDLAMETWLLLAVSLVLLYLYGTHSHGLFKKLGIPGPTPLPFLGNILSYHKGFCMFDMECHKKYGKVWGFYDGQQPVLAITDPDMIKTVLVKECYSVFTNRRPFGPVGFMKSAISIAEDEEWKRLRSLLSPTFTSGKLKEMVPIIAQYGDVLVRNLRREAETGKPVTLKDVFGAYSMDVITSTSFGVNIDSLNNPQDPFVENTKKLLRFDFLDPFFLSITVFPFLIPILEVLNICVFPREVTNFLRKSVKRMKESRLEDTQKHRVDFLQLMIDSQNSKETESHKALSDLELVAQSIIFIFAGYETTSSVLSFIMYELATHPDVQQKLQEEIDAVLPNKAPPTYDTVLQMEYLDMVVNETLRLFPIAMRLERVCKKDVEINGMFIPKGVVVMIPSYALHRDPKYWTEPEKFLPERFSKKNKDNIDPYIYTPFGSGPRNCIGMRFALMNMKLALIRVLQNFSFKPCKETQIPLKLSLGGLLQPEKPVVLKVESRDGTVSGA

logD [1]: 2.3
fraction unbound [3]: 0.16
solubility [4]: 970 µM (≈ 650 µg/mL)
SMILES: Cc1cc(C(=O)N[C@H]2CC[C@@H](NC(=O)c3cc(F)cnc3Oc3cccc(-c4ccc(O)c(CN5C[C@@H](C)N[C@@H](C)C5)c4)c3)CC2)nn1C
IC50 [2]: 0.0316 nM

IC50 [5]: 0.126 nM
SMILES: C[C@@H]1CN(Cc2ccc(-c3cccc(Oc4ncc(F)cc4C(=O)N[C@H]4CC[C@@H](NC(=O)c5ncccc5O)CC4)c3)cc2)C[C@H](C)N1

IC50 [5]: 0.0501 nM
SMILES: Cc1cc(C)n2ncc(C(=O)N[C@H]3CC[C@@H](NC(=O)c4cc(F)cnc4Oc4cccc(-c5ccc(O)cc5CN5CCOCC5)c4)CC3)c2n1

logD [1]: 2.2
fraction unbound [3]: 0.35
solubility [4]: > 1500 µM
SMILES: Cc1cc(C(=O)N[C@H]2CC[C@@H](NC(=O)c3cc(F)cnc3Oc3cccc(-c4cc(O)cc(CN5C[C@@H](C)N[C@@H](C)C5)c4)c3)CC2)nn1C
IC50 [2]: 0.398 nM

solubility [4]: > 1400 µM
SMILES: Cc1csc(C(=O)N[C@H]2CC[C@@H](NC(=O)c3cc(F)cnc3Oc3cccc(-c4ccc(CN5C[C@@H](C)N[C@@H](C)C5)cc4CN4CCOCC4)c3)CC2)n1.O=C(O)C(F)(F)F

hepatocyte CLint [6]: 76 µL/min/1e6 cells
IC50 [7]: 39.8 nM
logD [1]: 4.4
fraction unbound [11]: 0.017
microsomal CLint [13]: 116 µL/min/mg
IC50 [5]: 0.631 nM
Vd [14]: 22 L/kg
half-life [15]: 7.6 h
fraction unbound [3]: 0.0017
clearance [16]: 97 mL/min/kg
solubility [4]: < 1 µM
SMILES: Cc1ccc(O)c(C(=O)N[C@H]2CC[C@@H](NC(=O)c3cc(F)cnc3Oc3ccc(F)c(F)c3)CC2)c1 [UK-500001]
inhibition [8]: inactive
inhibition [9]: Active
inhibition [10]: inactive
inhibition [12]: Active
IC50 [2]: 3.98 nM

logD [1]: 2.4
fraction unbound [3]: 0.11
solubility [4]: 1300 µM (≈ 850 µg/mL)
SMILES: Cc1cc(C(=O)N[C@H]2CC[C@@H](NC(=O)c3cc(F)cnc3Oc3cccc(-c4ccc(CN5C[C@@H](C)N[C@@H](C)C5)cc4)c3)CC2)nn1C
IC50 [2]: 0.1 nM

Vz/F [17]: 41 L/kg
IC50 [18]: > 1000 nM
IC50 [21]: > 1000 nM
logD [1]: 2.6
IC50 [24]: > 1000 nM
IC50 [25]: > 1000 nM
IC50 [5]: 0.02 nM
Vd [14]: 21 L/kg
IC50 [26]: > 1000 nM
half-life [15]: 7 h
fraction unbound [3]: 0.045
clearance [16]: 68 mL/min/kg
solubility [4]: 130 µM (≈ 88.6 µg/mL)
SMILES: Cc1cc(C(=O)N[C@H]2CC[C@@H](NC(=O)c3cc(F)cnc3Oc3cccc(-c4ccc(CCCN5C[C@@H](C)N[C@@H](C)C5)cc4)c3)CC2)nn1C
ED80 [19]: 50 µg/mL (≈ 73.3 µM)
ED80 [20]: 60 nM
ED80 [22]: 0.6 µg/kg
inhibition [23]: Active
IC50 [2]: 0.0631 nM
inhibition [27]: Active

Vz/F [17]: 59 L/kg
IC50 [18]: > 1000 nM
IC50 [21]: > 1000 nM
logD [1]: 2.4
IC50 [24]: > 1000 nM
IC50 [25]: > 1000 nM
IC50 [5]: 0.0398 nM
Vd [14]: 44 L/kg
IC50 [26]: > 1000 nM
half-life [15]: 9 h
fraction unbound [3]: 0.042
clearance [16]: 74 mL/min/kg
solubility [4]: 120 µM (≈ 84.9 µg/mL)
SMILES: Cc1cc(C(=O)N[C@H]2CC[C@@H](NC(=O)c3cc(F)cnc3Oc3cccc(-c4ccc(CCN5CCC(N6CCCC6)CC5)cc4)c3)CC2)nn1C
inhibition [23]: Active
IC50 [2]: 0.0316 nM

pIC50 [5]: 10.2
SMILES: Cc1nc(C(=O)N[C@H]2CC[C@@H](NC(=O)c3cc(F)cnc3Oc3cccc(-c4ccc(CN5C[C@@H](C)N[C@@H](C)C5)cc4)c3)CC2)cs1

IC50 [5]: 2.51 nM
SMILES: O=C(N[C@H]1CC[C@@H](NC(=O)c2cc(F)cnc2Oc2cccc(-c3ccc(O)cc3CN3CCOCC3)c2)CC1)c1cncc(O)c1

— ChEMBL document CHEMBL3286180, “Efficacious inhaled PDE4 inhibitors with low emetic potential and long duration of action for the treatment of COPD” (J Med Chem, 2014)
